Hits are enriched below; roughly 4.2% of the tested compounds scored in any of these assays.
GalR3 antag: human GalR3 antagonism | HEK293 GalR3-CNG cAMP membrane potential fluorescence; galR3 body fused to GalR1 C-terminus | inhibition, % at 3 µM | O60755 | AID 651719 | 360,000 compounds, 0.44% hits;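 active = inhibition above the screen-wide average plus 3 SD, cut at about 13% in these data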;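 note: forskolin and galanin both at EC90 stimulate the cells; cAMP rise reported by CNG channel membrane potential dye signal; 0% = forskolin plus galanin with DMSO and 100% = forskolin alone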
OX1R antag-1: human HCRTR1 antagonism. 330,000 compounds, 0.43% hits. O43613. CHO/OX1R cells, Fluo-8 calcium fluorescence, orexin A. inhibition, % at 5 µM. AID 434989;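 active = inhibition above its plate's threshold, mean inhibition of all tested compounds on the plate plus 3 SD, cut at about 37% in these data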;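 note: 0% = orexin A challenge wells and 100% = SB-334867-A antagonist wells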
Target sequence (O43613 whole entry, looked up): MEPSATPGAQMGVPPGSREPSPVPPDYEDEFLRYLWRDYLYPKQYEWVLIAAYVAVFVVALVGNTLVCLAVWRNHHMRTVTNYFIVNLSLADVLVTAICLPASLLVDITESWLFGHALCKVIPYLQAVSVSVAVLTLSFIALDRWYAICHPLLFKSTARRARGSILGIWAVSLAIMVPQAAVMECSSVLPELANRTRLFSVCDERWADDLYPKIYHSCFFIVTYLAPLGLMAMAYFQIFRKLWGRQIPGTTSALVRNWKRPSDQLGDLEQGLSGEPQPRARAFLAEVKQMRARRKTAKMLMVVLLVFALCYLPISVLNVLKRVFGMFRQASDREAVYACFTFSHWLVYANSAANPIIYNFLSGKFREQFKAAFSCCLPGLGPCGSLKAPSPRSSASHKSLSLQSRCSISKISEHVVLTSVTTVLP
CHO parental Ca: counter-screen for OX1R antagonists: effect in parental CHO cells; parental CHO-K1, ATP-induced calcium, Fluo-8 fluorescence; 330,000 compounds, 0.63% hits; AID 463079; inhibition, % at 5.6 µM;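 active = inhibition above that plate's mean sample inhibition plus 3 SD, cut at about 26% in these data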;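 note: 0% = ATP-challenged DMSO wells and 100% = DMSO wells without ATP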
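Assay system: untransfected parental CHO cell line. Also added: ATP agonist challenge. Dosing: one dose, 5.6 µM nominal. Measured by: Fluo-8 fluorescence. Read-out: % inhibition. Benchmarks: ATP wells versus no-ATP DMSO wells. Repeats: no replicates.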
OX1R antag-2: blocks the human orexin 1 receptor; inhibition, % at 6.6 µM; O43613; 330,000 compounds, 1.8% hits; OX1R-expressing cells, FRET antagonist read-out; in the data active = inhibition mostly above about 38%, no sharp cut-off; inactive = mostly below about 40%;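 note: 0% = agonist challenge alone and 100% = reference antagonist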
TAAR1 antagonist: antagonists of human TAAR1; Q96RJ0; CHO RD-HGA16 TAAR1, Fluo-8 calcium fluorescence, antagonist; inhibition, % at 3 µM; 360,000 compounds, 1.5% hits;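 active = inhibition above a per-plate cutoff, the mean inhibition of test compounds on that plate plus 3 SD, cut at about 49% in these data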;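 note: 0% = DMSO plus EC80 beta-PEA response and 100% = DMSO alone without agonist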
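test system = CHO RD-HGA16 cells bearing hTAAR1 | replication = singlicate | controls = DMSO-only wells and EC80 β-PEA-stimulated wells | reagent = EC80 β-phenethylamine stimulus | read-out basis = percent inhibition of PEA-evoked calcium signal, max/basal emission ratio | schedule = seeding 17-24 h prior, 75-min 37 °C, 30-min RT dye loading | signal = kinetic Fluo-8 calcium fluorescence measurement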
TAAR1 ag: human TAAR1 agonism | AID 624467 | activation, % at 3 µM | Q96RJ0 | 360,000 compounds, 0.99% hits | CHO RD-HGA16 TAAR1, Fluo-8 calcium fluorescence; vehicle wells 0%, saturating PEA agonist 100%;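 active = activation above the mean activation of all test compounds in the run plus 3 SD, cut at about 38% in these data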
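test system = CHO RD-HGA16 cells carrying human TAAR1 plus Gα16 | schedule = 17-24 h seeding, 75 min 37 °C dye, 30 min RT | compound dosing = 3 µM single concentration | control set = DMSO and PEA EC100 | replicates = n 1 | signal = Fluo-8 fluorescence, 5 s baseline then 140 s kinetic read | measure = percent activation vs PEA EC100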
OX1R Fluo8 conf: confirmation of human orexin 1 receptor antagonists. shares compounds with OX1R antag-1. CHO/OX1R cells, orexin A calcium Fluo-8 fluorescence. inhibition, % at 5 µM. 1,100 compounds, 38% hits; in the data active = inhibition above about 29%;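 note: 0% = agonist challenge alone and 100% = reference antagonist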
CHO Ca counter: counter-screen: parental CHO calcium response change, triplicate; inhibition, % at 5.6 µM; parental CHO-K1, ATP-induced calcium, Fluo-8 fluorescence; shares compounds with OX1R antag-1; AID 492965; 1,100 compounds, 9.3% hits;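 active = inhibition above a per-plate limit, the mean inhibition of that plate's test compounds plus 3 SD, cut at about 25% in these data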;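 note: 0% = ATP challenge with DMSO and 100% = DMSO without ATP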
An asterisk follows results filed as active; nt = not tested or not shown.

SMILES | GalR3 antag | OX1R antag-1 | CHO parental Ca | OX1R antag-2 | TAAR1 antagonist | TAAR1 ag | OX1R Fluo8 conf | CHO Ca counter
CC(OC(=O)C1CCC(=O)N1)C(=O)Nc1cc(Cl)cc(Cl)c1 (configuration not stated) | -3 | -3 | 1 | 7 | 1 | 2 | nt | nt
CSc1cc(C)c(OCC(=O)Nc2ccc(NC(C)=O)cc2)c(C)c1 | -8 | 28 | -9 | 34 | 9 | 0 | 14 | -1
CN(C)S(=O)(=O)c1ccc(-c2csc(N/N=C/c3ccco3)n2)cc1 | -5 | 31 | 17 | 26 | 79* | 30 | 70* | 18
CS(=O)(=O)c1ccc(-n2nnc3ccccc32)c([N+](=O)[O-])c1 | -3 | -21 | -30 | 31 | -9 | -2 | nt | nt
COc1ccc(OC)c(S(=O)(=O)N/N=C\c2ccc3c(c2)OCO3)c1 | -3 | 0 | 3 | 3 | -20 | 0 | nt | nt
CCOC(=O)N1CCc2c(sc(N)c2C#N)C1 | -5 | -5 | -4 | 0 | -21 | 1 | nt | nt
Cc1cc(Cl)ccc1NC(=S)NCc1ccc(Cl)cc1 | -5 | 28 | 11 | 40 | 29 | 16 | -4 | 5
CCCc1cc(C(=O)NNC(=S)NCC2CCCO2)cs1 (configuration not stated) | -13 | -22 | -12 | 7 | -11 | 4 | nt | nt
Fc1ccc2nc(Nc3nc4c(F)cccc4s3)sc2c1 | -5 | 68* | -13 | 41 | -8 | 3 | 51* | 0
Cc1noc(C)c1COc1ccc(C(=O)OCC(=O)N2CC(=O)Nc3ccccc32)cc1 | -5 | 82* | -2 | 35 | 5 | 9 | 76* | -7
O=C1c2ccccc2C(=O)N1CCCc1cn(C[C@H]2CC[C@@H]([C@@H]3CC[C@H](Cn4cc(CCCN5C(=O)c6ccccc6C5=O)nn4)O3)O2)nn1 | 2 | -42 | -25 | 16 | 28 | 13 | nt | nt
C#C[C@]1(O)CC[C@H]2[C@@H]3CCc4cc(O)ccc4[C@H]3CC[C@@]21C | nt | 7 | -10 | 34 | 42 | 12 | nt | nt
Cc1onc(-c2ccccc2)c1C(=O)NNC(=O)c1ccccc1 | -3 | -9 | -12 | 4 | 6 | 1 | nt | nt
O=c1ccn([C@@H]2O[C@H](COS(=O)(=O)O)[C@@H](O)[C@H]2O)c(=O)[nH]1 | -7 | -9 | 6 | 3 | 9 | 7 | nt | nt
CC(=O)Oc1cccc(NC(=O)c2cccc(C(=O)Nc3cccc(OC(C)=O)c3)c2)c1 | -7 | 52* | -9 | 3 | 69* | 9 | 14 | -2
N#Cc1ccc(-c2cccnc2)nc1SCC(=O)c1ccccc1 | -4 | 53* | 22 | 22 | 15 | 5 | 23 | 13
CCNC(=S)N(Cc1ccc2c(c1)OCO2)C1CC(=O)N(c2ccc(F)cc2)C1=O (configuration not stated) | 0 | 57* | 16 | 59 | 1 | 32 | 1 | -4
Fc1cccc2sc(Nc3nc4ccccc4s3)nc12 | -7 | 36* | -2 | 28 | 5 | 0 | 51* | 14
CC(=O)Nc1ccc(S(=O)(=O)NCC2CCC(C(=O)NCCC(C)C)CC2)cc1 (configuration not stated) | 1 | -15 | -6 | 13 | -7 | 5 | nt | nt
COc1ccc(C(=O)NC(C(=O)OCC(=O)Nc2sccc2C(N)=O)C(C)C)cc1 (configuration not stated) | -4 | -10 | -17 | 8 | 34 | 10 | nt | nt
CC(C)C(NS(=O)(=O)c1cccc2nsnc12)C(=O)NCCC1=CCCCC1 (configuration not stated) | 3 | -15 | -15 | 38 | -17 | 1 | nt | nt
CCc1ccc(NS(=O)(=O)c2ccc3[nH]cc(C(=O)N4CCc5ccccc54)c(=O)c3c2)cc1 | -2 | 31 | -15 | 68 | -3 | 2 | 32* | -11
CCNC(=O)C12CCC(C)(C(=O)O1)C2(C)C (configuration not stated) | 6 | 22 | 5 | 3 | 2 | 0 | 7 | 1
Cc1ccc(-c2nc3ccc(C)cn3c2Cc2cccc(F)c2)cc1 | -10 | nt | nt | nt | 16 | 2 | nt | nt
COC(=O)CC1C(=O)NCCN1C(=O)c1cc([N+](=O)[O-])ccc1Cl (configuration not stated) | -8 | -29 | 4 | 4 | -12 | 5 | nt | nt
